Assay results taken from ChEMBL document CHEMBL1649442, “Genetic determinants of resistance to fusidic acid among clinical bacteremia isolates of Staphylococcus aureus” (2009).
Converted amounts (≈) assume the structure as drawn.

What was measured:
Assay type in all cases: functional
Staphylococcus aureus [1] = assay: Antimicrobial activity against Staphylococcus aureus RN4220 transformed with Staphylococcus aureus isolate 27624 carrying pUB101 expressing cadX coding sequence by Etest
Outline: (§1)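 Plasmid DNA was extracted from each clinical bacteremia isolate after overnight growth in LB with 0.5% glycine, using lysostaphin/lysozyme/proteinase K lysis and alkaline lysis. It was electroporated into restriction-negative S. aureus RN4220 (2.3 kV, 25 μF, 100 Ω) and transformants were selected on NYE agar with ampicillin 1 μg/ml at 37°C. Fusidic acid MIC was read by Etest on Mueller-Hinton agar following the manufacturer's instructions.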

Staphylococcus aureus [2] = assay: Antimicrobial activity against cadX coding sequence deficient Staphylococcus aureus isolate 28414 expressing FusC C90T mutant and harboring pMW2 by Etest
Staphylococcus aureus [3] = assay: Antimicrobial activity against Staphylococcus aureus isolate 27980 expressing FusB and harboring pUB101 carrying cadX coding sequence by Etest
Staphylococcus aureus [4] = assay: Antimicrobial activity against Staphylococcus aureus isolate 28084 expressing FusC and harboring pMW2 carrying cadX coding sequence by Etest
Staphylococcus aureus [5] = assay: Antimicrobial activity against Staphylococcus aureus isolate 28362 expressing FusA Val90Ile mutant by Etest
Staphylococcus aureus [6] = assay: Antimicrobial activity against Staphylococcus aureus isolate 27657 expressing FusC by Etest
Staphylococcus aureus [7] = assay: Antimicrobial activity against Staphylococcus aureus isolate 28444 expressing FusB and harboring pUB101 carrying cadX coding sequence by Etest
Staphylococcus aureus [8] = assay: Antimicrobial activity against cadXD coding sequence deficient Staphylococcus aureus isolate 28444 expressing FusB by Etest
Outline: (§2)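 Fusidic acid-resistant S. aureus bacteremia clinical isolates, originally from Statens Serum Institut. MIC read by Etest on Mueller-Hinton agar, following the manufacturer's instructions. Liquid cultures grown in LB at 37°C with shaking at 200 rpm. fusB and cadXD presence checked by PCR and sequencing.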

Staphylococcus aureus [9] = assay: Antimicrobial activity against cadXD coding sequence deficient Staphylococcus aureus isolate 27624 expressing FusB by Etest; outline: as §2
Staphylococcus aureus [10] = assay: Antimicrobial activity against cadXD coding sequence deficient Staphylococcus aureus isolate 27856 expressing FusB by Etest; outline: as §2
Staphylococcus aureus [11] = assay: Antimicrobial activity against cadXD coding sequence deficient Staphylococcus aureus isolate 27971 expressing FusB by Etest; outline: as §2
Staphylococcus aureus [12] = assay: Antimicrobial activity against cadX coding sequence deficient Staphylococcus aureus isolate 28410 expressing FusC C90T mutant and harboring pMW2 by Etest
Staphylococcus aureus [13] = assay: Antimicrobial activity against Staphylococcus aureus isolate 28416 expressing FusC by Etest
Staphylococcus aureus [14] = assay: Antimicrobial activity against Staphylococcus aureus isolate 28332 expressing FusB and harboring pUB101 carrying cadX coding sequence by Etest
Staphylococcus aureus [15] = assay: Antimicrobial activity against cadX coding sequence deficient Staphylococcus aureus isolate 27768 expressing FusA Leu461Ser mutant and harboring pMW2 by Etest
Staphylococcus aureus [16] = assay: Antimicrobial activity against Staphylococcus aureus RN4220 transformed with Staphylococcus aureus isolate 27856 carrying pUB101 expressing cadX coding sequence by Etest; outline: as §1
Staphylococcus aureus [17] = assay: Antimicrobial activity against cadXD coding sequence deficient Staphylococcus aureus isolate 27980 expressing FusB by Etest; outline: as §2
Staphylococcus aureus [18] = assay: Antimicrobial activity against cadX coding sequence deficient Staphylococcus aureus isolate 28150 expressing FusC and harboring pMW2 by Etest
Staphylococcus aureus [19] = assay: Antimicrobial activity against Staphylococcus aureus isolate 27971 expressing FusB and harboring pUB101 carrying cadX coding sequence by Etest
Staphylococcus aureus [20] = assay: Antimicrobial activity against cadX coding sequence deficient Staphylococcus aureus isolate 28400 expressing FusC C90T mutant and harboring pMW2 by Etest
Staphylococcus aureus [21] = assay: Antimicrobial activity against cadX coding sequence deficient Staphylococcus aureus isolate 28335 expressing FusC C90T mutant and harboring pMW2 by Etest
Staphylococcus aureus [22] = assay: Antimicrobial activity against Staphylococcus aureus isolate 27731 expressing FusA Ala71Val, Asp189Gly, Pro406Leu mutant and harboring pMW2 carrying cadX coding sequence by Etest
Staphylococcus aureus [23] = assay: Antimicrobial activity against Staphylococcus aureus RN4220 transformed with Staphylococcus aureus isolate 28332 carrying pUB101 cadX coding sequence by Etest; outline: as §1
Staphylococcus aureus [24] = assay: Antimicrobial activity against Staphylococcus aureus isolate 27844 expressing FusA Ala376Val, Leu461Phe, Asp463Gly, Ala655Pro mutant and harboring pMW2 carrying cadX coding sequence by Etest
Staphylococcus aureus [25] = assay: Antimicrobial activity against Staphylococcus aureus isolate 27624 expressing FusB and harboring pUB101 carrying cadX coding sequence by Etest
Staphylococcus aureus [26] = assay: Antimicrobial activity against Staphylococcus aureus isolate 28130 expressing FusA Leu461Ser mutant pMW2 carrying cadX coding sequence by Etest
Staphylococcus aureus [27] = assay: Antimicrobial activity against Staphylococcus aureus RN4220 transformed with Staphylococcus aureus isolate 27971 carrying pUB101 expressing cadX coding sequence by Etest; outline: as §1
Staphylococcus aureus [28] = assay: Antimicrobial activity against Staphylococcus aureus isolate 27856 expressing FusB and harboring pUB101 carrying cadX coding sequence by Etest
Staphylococcus aureus [29] = assay: Antimicrobial activity against cadXD coding sequence deficient Staphylococcus aureus isolate 28332 expressing FusB by Etest; outline: as §2
Staphylococcus aureus [30] = assay: Antimicrobial activity against Staphylococcus aureus RN4220 transformed with Staphylococcus aureus isolate 28444 carrying pUB101 expressing cadX coding sequence by Etest; outline: as §1
Staphylococcus aureus [31] = assay: Antimicrobial activity against cadX coding sequence deficient Staphylococcus aureus isolate 27962 expressing FusA Met453Ile mutant and harboring pMW2 by Etest
Staphylococcus aureus [32] = assay: Antimicrobial activity against Staphylococcus aureus RN4220 transformed with Staphylococcus aureus isolate 27980 carrying pUB101 expressing cadX coding sequence by Etest; outline: as §1

Question: Which MIC (Staphylococcus aureus [1]) does the source give for `CC(=O)O[C@H]1C[C@@]2(C)[C@@H](C[C@@H](O)[C@H]3[C@@]4(C)CC[C@@H](O)[C@@H](C)[C@@H]4CC[C@@]32C)/C1=C(\CCC=C(C)C)C(=O)O` [FUSIDIC ACID] here?
Answer: The MIC was 8 µg/mL (≈ 15.5 µM).

Question: And the MIC (Staphylococcus aureus [2])?
Answer: The MIC was 6 µg/mL (≈ 11.6 µM).

Question: What about the MIC (Staphylococcus aureus [3]) of the same compound?
Answer: Its MIC is 12 µg/mL (≈ 23.2 µM).

Question: What about the MIC (Staphylococcus aureus [4]) of the same compound?
Answer: Its MIC is 12 µg/mL (≈ 23.2 µM).

Question: What about the MIC (Staphylococcus aureus [5]) of the same compound?
Answer: The MIC was 8 µg/mL (≈ 15.5 µM).

Question: And the MIC (Staphylococcus aureus [6])?
Answer: The MIC was 8 µg/mL (≈ 15.5 µM).

Question: And the MIC (Staphylococcus aureus [7])?
Answer: The MIC was 12 µg/mL (≈ 23.2 µM).

Question: What about the MIC (Staphylococcus aureus [8]) of the same compound?
Answer: The MIC was 0.064 µg/mL (≈ 0.124 µM).

Question: What about the MIC (Staphylococcus aureus [9]) of the same compound?
Answer: The MIC was 0.094 µg/mL (≈ 0.182 µM).

Question: And the MIC (Staphylococcus aureus [10])?
Answer: The MIC was 0.094 µg/mL (≈ 0.182 µM).

Question: What about the MIC (Staphylococcus aureus [11]) of the same compound?
Answer: Its MIC is 0.094 µg/mL (≈ 0.182 µM).

Question: And the MIC (Staphylococcus aureus [12])?
Answer: The MIC was 6 µg/mL (≈ 11.6 µM).

Question: And the MIC (Staphylococcus aureus [13])?
Answer: Its MIC is 8 µg/mL (≈ 15.5 µM).

Question: And the MIC (Staphylococcus aureus [14])?
Answer: Its MIC is 12 µg/mL (≈ 23.2 µM).

Question: What about the MIC (Staphylococcus aureus [15]) of the same compound?
Answer: Its MIC is 8 µg/mL (≈ 15.5 µM).

Question: What about the MIC (Staphylococcus aureus [16]) of the same compound?
Answer: Its MIC is 8 µg/mL (≈ 15.5 µM).

Question: What about the MIC (Staphylococcus aureus [17]) of the same compound?
Answer: The MIC was 0.094 µg/mL (≈ 0.182 µM).

Question: What about the MIC (Staphylococcus aureus [18]) of the same compound?
Answer: The MIC was 8 µg/mL (≈ 15.5 µM).

Question: What about the MIC (Staphylococcus aureus [19]) of the same compound?
Answer: Its MIC is 8 µg/mL (≈ 15.5 µM).

Question: And the MIC (Staphylococcus aureus [20])?
Answer: The MIC was 6 µg/mL (≈ 11.6 µM).

Question: And the MIC (Staphylococcus aureus [21])?
Answer: The MIC was 8 µg/mL (≈ 15.5 µM).

Question: What about the MIC (Staphylococcus aureus [22]) of the same compound?
Answer: Its MIC is 8 µg/mL (≈ 15.5 µM).

Question: And the MIC (Staphylococcus aureus [23])?
Answer: The MIC was 8 µg/mL (≈ 15.5 µM).

Question: What about the MIC (Staphylococcus aureus [24]) of the same compound?
Answer: Its MIC is 256 µg/mL (≈ 495 µM).

Question: And the MIC (Staphylococcus aureus [25])?
Answer: Its MIC is 6 µg/mL (≈ 11.6 µM).

Question: What about the MIC (Staphylococcus aureus [26]) of the same compound?
Answer: Its MIC is 6 µg/mL (≈ 11.6 µM).

Question: What about the MIC (Staphylococcus aureus [27]) of the same compound?
Answer: Its MIC is 8 µg/mL (≈ 15.5 µM).

Question: And the MIC (Staphylococcus aureus [28])?
Answer: Its MIC is 8 µg/mL (≈ 15.5 µM).

Question: And the MIC (Staphylococcus aureus [29])?
Answer: Its MIC is 0.125 µg/mL (≈ 0.242 µM).

Question: What about the MIC (Staphylococcus aureus [30]) of the same compound?
Answer: The MIC was 8 µg/mL (≈ 15.5 µM).

Question: What about the MIC (Staphylococcus aureus [31]) of the same compound?
Answer: The MIC was 4 µg/mL (≈ 7.74 µM).

Question: What about the MIC (Staphylococcus aureus [32]) of the same compound?
Answer: The MIC was 8 µg/mL (≈ 15.5 µM).
